Data from ChEMBL document CHEMBL2062496, “Identification of a sirtuin 3 inhibitor that displays selectivity over sirtuin 1 and 2” (Eur J Med Chem, 2012).
Activity calls are given as the source filed them. The calls are words filed in the database; no cut-off is given here.

What was measured:
[1] = biological target: T1, NAD-dependent protein deacetylase sirtuin-1 (Homo sapiens) (UniProt Q96EB6); assay: Inhibition of human SIRT1 assessed as enzyme activity using Fluor-de-Lys as substrate at 100 uM by fluorometry
T1 sequence (whole entry): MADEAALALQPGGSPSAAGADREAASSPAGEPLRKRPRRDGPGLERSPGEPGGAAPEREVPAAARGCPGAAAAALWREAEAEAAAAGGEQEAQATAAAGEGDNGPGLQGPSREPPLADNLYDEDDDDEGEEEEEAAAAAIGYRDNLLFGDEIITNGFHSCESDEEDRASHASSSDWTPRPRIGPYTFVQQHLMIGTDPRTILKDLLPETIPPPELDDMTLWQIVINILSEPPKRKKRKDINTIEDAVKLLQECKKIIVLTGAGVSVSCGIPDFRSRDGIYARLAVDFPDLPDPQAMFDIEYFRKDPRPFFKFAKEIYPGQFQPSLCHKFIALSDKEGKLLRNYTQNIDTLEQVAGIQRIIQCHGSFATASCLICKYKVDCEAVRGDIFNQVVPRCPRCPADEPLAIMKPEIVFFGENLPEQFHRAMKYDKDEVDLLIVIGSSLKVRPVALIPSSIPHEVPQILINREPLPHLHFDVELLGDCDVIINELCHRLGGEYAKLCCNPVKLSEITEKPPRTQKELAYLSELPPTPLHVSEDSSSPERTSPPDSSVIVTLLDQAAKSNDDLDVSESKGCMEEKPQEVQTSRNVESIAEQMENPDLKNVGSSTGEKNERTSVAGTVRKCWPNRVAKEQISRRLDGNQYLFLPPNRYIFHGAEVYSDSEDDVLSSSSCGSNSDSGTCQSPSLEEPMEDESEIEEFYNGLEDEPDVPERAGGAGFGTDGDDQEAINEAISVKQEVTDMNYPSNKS
Method in brief: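 Commercial Fluor-de-Lys kit, substrate human p53 379–382 peptide (Arg-His-Lys-Lys(Ac)). Human Sirt1 or Sirt2 was incubated with substrate, NAD+ and compound at 1 mM, also tested at 100 µM. Fluorescence scales with Lys382 deacetylation. Activity is expressed relative to control, mean ± S.E.M. of 3–4 replicates.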

BT-549 = assay: Growth inhibition of human BT549 cells assessed as cell growth at 10 uM after 48 hrs by MTT assay; values are per cent of control; conditions: BT-549, 48 h

c1cncc(-c2cnn[nH]2)c1
inhibition [1]: inactive
growth, % of control at 10 µM (BT-549): 97.7%
